Experimental data as given in ChEMBL document CHEMBL1629539, “Configuration of the 5'-methyl group modulates the biophysical and biological properties of locked nucleic acid (LNA) oligonucleotides” (J Med Chem, 2010).
The source made the active and inactive calls. The rule behind the calls is not given here.

Tests used:
Mus musculus [1] = experiment: Hepatoprotective activity in BALB/c mouse assessed as at 23 mg/kg, ip assessed as reduction of plasma alanine amino transferase levels after 72 hrs post dose; format: functional, organism-based; design: dose 23 mg/kg
Outline: (§1)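 Balb-c mice, 4 per group, one ip dose at 23 or 46 mg/kg of 14-mer fully phosphorothioate gapmer ASO targeting PTEN. Sacrifice 72 h after dosing. Liver PTEN mRNA quantified by quantitative RT-PCR, expressed as % down-regulation versus saline-treated animals. Plasma ALT (IU/L) measured after sacrifice.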

Mus musculus [2] = experiment: Hepatoprotective activity in BALB/c mouse assessed as at 46 mg/kg, ip assessed as reduction of plasma alanine amino transferase levels after 72 hrs post dose; format: functional, organism-based; design: dose 46 mg/kg; outline: as §1
Mus musculus [3] = experiment: Reduction in PTEN mRNA expression in ip dosed BALB/c mouse liver administered twice weekly for 3 weeks measured after 72 hrs post last dose; format: functional
Outline: (§2)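 Balb-c mice (n = 4/group) dosed ip twice a week for 3 weeks at 0.5, 1.5, 4.5 and 15 mg/kg of PTEN-targeting 14-mer phosphorothioate gapmer. Sacrifice 72 h after last dose. Liver PTEN mRNA by quantitative RT-PCR as % versus saline, with ED50 derived from dose-response. Plasma ALT (IU/L) recorded. Spleen weight given as fold increase over saline group.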

Mus musculus [4] = experiment: Toxicity in BALB/c mouse assessed as increase in spleen weight at 1.5 mg/kg, ip administered twice weekly for 3 weeks measured after 72 hrs post last dose; format: organism-based; design: dose 1.5 mg/kg, route intraperitoneal; conditions: in vivo; outline: as §2
Mus musculus [5] = experiment: Toxicity in BALB/c mouse assessed as increase in spleen weight at 4.5 mg/kg, ip administered twice weekly for 3 weeks measured after 72 hrs post last dose; format: organism-based; design: dose 4.5 mg/kg, route intraperitoneal; conditions: in vivo; outline: as §2
Mus musculus [6] = experiment: Toxicity in BALB/c mouse assessed as increase in spleen weight at 15 mg/kg, ip administered twice weekly for 3 weeks measured after 72 hrs post last dose; format: organism-based; design: dose 15 mg/kg, route intraperitoneal; conditions: in vivo; outline: as §2

**Q.** What does the source list for `Cc1cn([C@@H]2O[C@@]3(COP(O)(=S)O[C@@H]4[C@H]5OC[C@]4(CO)O[C@H]5n4cc(C)c(=O)[nH]c4=O)CO[C@@H]2[C@@H]3OP(O)(=S)OC[C@@]23CO[C@@H]([C@H](n4cnc5c(N)ncnc54)O2)[C@@H]3OP(O)(=S)OC[C@@]23CO[C@@H]([C@H](n4cc(C)c(=O)[nH]c4=O)O2)[C@@H]3OP(O)(=S)OC[C@@]23CO[C@@H]([C@H](n4cnc5nc(N)[nH]c(=O)c54)O2)[C@@H]3OP(O)(=S)OC[C@@]23CO[C@@H]([C@H](n4cnc5nc(N)[nH]c(=O)c54)O2)[C@@H]3OP(O)(=S)OC[C@@]23CO[C@@H]([C@H](N4CCC(N)=NC4=O)O2)[C@@H]3OP(O)(=S)OC[C@@]23CO[C@@H]([C@H](n4cc(C)c(=O)[nH]c4=O)O2)[C@@H]3OP(O)(=S)OC[C@@]23CO[C@@H]([C@H](n4cnc5nc(N)[nH]c(=O)c54)O2)[C@@H]3OP(O)(=S)OC[C@@]23CO[C@@H]([C@H](n4ccc(N)nc4=O)O2)[C@@H]3OP(O)(=S)OC[C@@]23CO[C@@H]([C@H](n4cnc5c(N)ncnc54)O2)[C@@H]3OP(O)(=S)OC[C@@]23CO[C@@H]([C@H](n4cnc5nc(N)[nH]c(=O)c54)O2)[C@@H]3OP(O)(=S)OC[C@@]23CO[C@@H]([C@H](n4cc(C)c(N)nc4=O)O2)[C@@H]3OP(O)(=S)OC[C@@]23CO[C@@H]([C@H](n4ccc(=O)[nH]c4=O)O2)[C@@H]3O)c(=O)nc1N` (some centres not stated)?
**A.** Activity (Mus musculus [1]): inactive; Activity (Mus musculus [2]): inactive; ED50 (Mus musculus [3]): 3.1 mg/kg; inhibition (Mus musculus [3]): Dose-dependent effect; Activity (Mus musculus [4]): Toxic; Activity (Mus musculus [5]): Toxic; Activity (Mus musculus [6]): Non-toxic
